Several values for one entry are separate records, joined by “and”; a condition that tells them apart may be missing. Equal values may be shown once. Read-outs that look alike come from different tables or passages of the source. Marks after values point to notes of the source that are not given here.
What was measured:
[1] = Multiple-dose steady-state plasma pharmacokinetics; assay type: in vivo, healthy subjects (human); conditions: for Coefficient of variation (intersubject variability) for exposure parameters (AUC0–24, Cmax, Cmin): apixaban 2.5 mg BID
factor Xa = factor Xa (Bos taurus, UniProt P00743); experiment: Steady-state plasma anti-factor Xa activity; assay type: in vivo, healthy subjects (human); conditions: for slope of concentration–AXA linear regression: AXA versus plasma concentration, P<0.0001 between drugs; for intercept in regression equation anti-FXa vs plasma concentration / slope in regression equation anti-FXa vs plasma concentration: Figure 4 regression equation; for AXA Tpeak median (min–max): time of peak anti-FXa activity, day 4 steady state; for AXA AUC(0–24) G mean (CV): 0 to 24 hours after morning dose, rivaroxaban 10 mg QD
healthy subjects = experiment: Safety and tolerability; assay type: in vivo, human; conditions: for deaths or serious AEs: during the study; for number of subjects reporting AEs: of 14 subjects; for tolerability: rivaroxaban 10 mg QD, apixaban 2.5 mg BID for 4 days
Summary of the method: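 Randomized open-label two-period crossover in healthy volunteers housed in a clinical unit. Each took two oral factor Xa inhibitors for 4 days: one at 2.5 mg twice daily, the other at 10 mg once daily. Physical exam, vital signs, 12-lead ECG and blood/urine labs were done at screening, before each period and at discharge. AEs were monitored throughout, MedDRA-coded, and graded for severity, onset, drug relationship and outcome.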

[2] = cited from earlier work; for fluctuation in mean concentrations / mean terminal half-life: apixaban 2.5 mg BID, multiple ascending dose study
[3] = cited from earlier work
[4] = VTEp patients; cited from earlier work
prothrombin time = conditions: at a concentration of 1,000 ng/mL; cited from earlier work
[5] = day 4 steady state, rivaroxaban 10 mg QD
[6] = day 4 steady state, rivaroxaban 10 mg QD, apixaban 2.5 mg BID oral, N=14

Sequence of factor Xa (P00743 234-492 limits assumed): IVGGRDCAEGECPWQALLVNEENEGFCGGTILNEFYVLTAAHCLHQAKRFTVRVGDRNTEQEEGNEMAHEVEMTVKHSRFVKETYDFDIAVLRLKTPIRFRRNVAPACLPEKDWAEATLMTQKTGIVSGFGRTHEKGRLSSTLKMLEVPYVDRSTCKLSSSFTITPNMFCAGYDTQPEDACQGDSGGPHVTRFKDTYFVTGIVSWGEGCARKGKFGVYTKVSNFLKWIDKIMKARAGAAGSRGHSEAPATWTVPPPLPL
Sequence of factor Xa (P00743 41-180 partner limits assumed): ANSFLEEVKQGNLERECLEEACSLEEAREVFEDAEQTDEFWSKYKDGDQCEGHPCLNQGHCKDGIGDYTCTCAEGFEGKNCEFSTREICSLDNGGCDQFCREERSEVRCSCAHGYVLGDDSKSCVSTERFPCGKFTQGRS

COc1ccc(-n2nc(C(N)=O)c3c2C(=O)N(c2ccc(N4CCCCC4=O)cc2)CC3)cc1 [Apixaban, apixaban]
T1/2 Mean (SD), terminal half-life ([1]; after last dose on day 4 (apixaban: evening dose; rivaroxaban: morning dose), N=14): 8.65 (2.19) ^* h | Coefficient of variation (intersubject variability) for exposure parameters (AUC0–24, Cmax, Cmin) [1, 5]: 20%–24% | Cmax G mean (%CV) [1, 6]: 80.5 (23) ng/mL | Tmax ([1]; human, plasma, oral): 2 h | AUC(0-t) ([1]; human, plasma, oral, 2.5 mg): 527 ng·h/mL | AXA AUC(0–12) G mean (CV) (factor Xa; 0 to 12 hours after morning dose, day 4, apixaban 2.5 mg BID, N=14): 7.42 (21) IU · h/mL | slope of concentration–AXA linear regression (factor Xa): 0.0134 IU/ng | intercept in regression equation anti-FXa vs plasma concentration (factor Xa): 0.02753 | slope in regression equation anti-FXa vs plasma concentration (factor Xa): 0.01342 | AXA T1/2 Mean (SD) (factor Xa; determined after evening dose on day 4, apixaban 2.5 mg BID): 8.9 h and 8.91 (2.46) ^‡ h | AXA Tpeak median (min–max) (factor Xa; N=14): 2.00 (1.00–3.00) h | AXA Tpeak median (min–max) (factor Xa; N=14, listed as apixaban): 2 h | deaths or serious AEs (healthy subjects): No deaths or serious AEs | number of subjects reporting AEs (healthy subjects): eight | tolerability (healthy subjects): well-tolerated | time to steady state ([2]; BID dosing): 2 to 3 days | fluctuation in mean concentrations ([2]; Japanese subjects): ~ 4.2 | mean terminal half-life ([2]; Japanese subjects): 9.7 h | fluctuation in mean concentrations ([2]; Western subjects): ~ 3.0 | mean terminal half-life ([2]; Western subjects): 8.1 h | terminal half-life [2]: ~ 12 hours | time to maximal plasma concentrations after administration [2]: ~ 3 hours | accumulation ([2]; following BID dosing): < 2 fold | bioavailability ([2]; not significantly influenced by dose or meals): ~ 50% | Protein binding [3]: ~ 87%

O=C(NC[C@H]1CN(c2ccc(N3CCOCC3=O)cc2)C(=O)O1)c1ccc(Cl)s1 [Rivaroxaban, rivaroxaban]
AUC0–24 at steady state, rivaroxaban higher than apixaban ([1]; daily AUC): ~ 17% | Cmax, rivaroxaban relative to apixaban (higher) ([1]; day 4): ~ 2 fold | Cmin, rivaroxaban lower than apixaban ([1]; day 4): ~ 40% | Coefficient of variation (intersubject variability) for exposure parameters (AUC0–24, Cmax, Cmin) [1, 5]: 29%–46% | Cmin G mean (%CV) [1, 6]: 10.1 (39) ng/mL | Cmax/Cmin ratio, rivaroxaban relative to apixaban ([1]; geometric mean ratio, 90% CI: 2.82–4.61): 3.6 fold | AXA AUC(0–24) G mean (CV) (factor Xa; day 4, apixaban 2.5 mg BID, N=14): 17.8 (29) IU · h/mL | AXA AUC(0–24) G mean (CV) (factor Xa; day 4, apixaban 2.5 mg BID, N=14, listed as rivaroxaban): 17.8 IU · h/mL | slope of concentration–AXA linear regression (factor Xa): 0.0172 IU/ng | intercept in regression equation anti-FXa vs plasma concentration (factor Xa): −0.03215 | slope in regression equation anti-FXa vs plasma concentration (factor Xa): 0.01719 | AXA AUC(0–24), rivaroxaban higher than apixaban (factor Xa; geometric mean): ~ 34% | AXA AUC(0–24), rivaroxaban relative to apixaban (higher) (factor Xa; steady state): ~1.3 fold | Peak AXA, rivaroxaban relative to apixaban (higher) (factor Xa; steady state): ~ 2.5 fold | trough AXA, rivaroxaban lower than apixaban (factor Xa; steady state): ~ 30% | AXA Tpeak median (min–max) (factor Xa; N=14): 2.00 (1.00–3.00) h | AXA Tpeak median (min–max) (factor Xa; N=14, listed as rivaroxaban): 2 h | number of AEs reported (healthy subjects; after start of study medication, 14 subjects, all mild): Twelve | deaths or serious AEs (healthy subjects): No deaths or serious AEs | number of subjects reporting AEs (healthy subjects): seven | tolerability (healthy subjects): well-tolerated | terminal half-life [2]: ~ 10 hours | time to maximal plasma concentrations after administration [2]: ~ 3 hours | bioavailability ([2]; depending on dose and administration with a meal): 66%–100% | accumulation ([2]; following QD administration): does not show appreciable accumulation | half-life ([2]; rivaroxaban 5 mg QD, healthy subjects): 8.4 h | Protein binding [3]: ~ 93% | Cmax/Cmin ratio [4]: ~ 7 | effect in the prothrombin time assay (prothrombin time): greater effect than apixaban

— paper PMC4235474 (Clinical Pharmacology : Advances and Applications, 2014)
